*1 amine or outer side, *2 acyl side, *3 side chain or, on linkers, in order; H or OH if unused. Where a SMILES comes first, the peptide text is derived from it. Side-chain parts run from the residue outwards. [ ]: non-standard residue; d: D form. The star is where a group is joined. X2 = O=C([C@@H]1Cc2c([nH]c3ccccc23)CN1CCN[*:1])[*:2]; X8 = O=C(CN(CCN[*:1])Cc1ccc([N+](=O)[O-])cc1)[*:2]; N(2-Aminoethyl)Gly = O=C(CN(CCN[*:3])[*:1])[*:2]; X7 = O=C(CN(CCN[*:1])CCc1c[nH]c2ccccc12)[*:2]; X4 = O=C([C@@H]1Cc2ccccc2CN1CCN[*:1])[*:2]; X9 = O=C(CN(CCN[*:1])Cc1ccnc2ccccc12)[*:2]; X6 = O=C(CN(CCN[*:1])CCc1ccccc1)[*:2]; X3 = O=C(CN(CCN[*:1])Cc1ccccc1)[*:2]; X1 = O=C(Cc1c[nH]c2ccccc12)*; 3Amb = NCc1cccc(C(=O)O)c1; PhAc = O=C(Cc1ccccc1)*; βAla = NCCC(=O)O
Assays:
[1] = species on record: Homo sapiens; test: Binding affinity to HLA-A2 in TAP-deficient HLA-A2+T2 cells assessed as fluorescence intensity relative to ELA
Summary of the method: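 T2 cells (TAP-deficient, HLA-A2+) loaded overnight at 37 °C in serum-free RPMI-1640 with 100 µM compound plus human β2-microglobulin (100 ng/mL). Washed, stained with HLA-A2 mAb HB54 or isotype control (30 min, 4 °C), then PE anti-mouse IgG (30 min); flow cytometry. RFI = specific MFI / control MFI. Value reported as […].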

[2] = test system: T-cell; test: Stimulation of INFgamma production in 10C10 T cells at 10 uM by flow cytometry; assay type: functional, Homo sapiens
Summary of the method: (§1)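 Melan-A/MART-1-specific CD8 clones. T2 cells are pulsed 1 h at 37 °C with 10 µM compound and washed. 2 × 10^5 of them are co-cultured with 10^5 clone cells in RPMI-1640/10% FCS with brefeldin A (10 µg/mL) for 6 h at 37 °C. Cells are fixed in 4% PFA, then saponin-permeabilized and stained with PE anti-IFN-γ (5 µg/mL, 30 min). Flow cytometry on 10^4 events gives the % IFN-γ+ cells and the MFI.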

[3] = test system: T-cell; test: Stimulation of INFgamma production in M77.84 T cells at 10 uM by flow cytometry; assay type: functional, Homo sapiens; summary of the method: as §1
[4] = test system: T-cell; test: Stimulation of INFgamma production in M199.2.7 T cells at 10 uM by flow cytometry; assay type: functional, Homo sapiens; summary of the method: as §1
[5] = test system: T-cell; test: Stimulation of INFgamma production in M199.3.2 T cells at 10 uM by flow cytometry; assay type: functional, Homo sapiens; summary of the method: as §1
[6] = test system: T-cell; test: Stimulation of INFgamma production in CDM41 ELA1 T cells at 10 uM by flow cytometry; assay type: functional, Homo sapiens; summary of the method: as §1
[7] = Stimulation of INFgamma production in MEL1.37 T cells at 10 uM by flow cytometry; assay type: functional, Homo sapiens; summary of the method: as §1
[8] = test system: T-cell; test: Stimulation of INFgamma production in M17.29 ELA1 T cells at 10 uM by flow cytometry; assay type: functional, Homo sapiens; summary of the method: as §1
[9] = test system: T-cell; test: Stimulation of INFgamma production in CDM41 T cells at 10 uM by flow cytometry; assay type: functional, Homo sapiens; summary of the method: as §1
[10] = test system: T-cell; test: Stimulation of INFgamma production in M17.29 T cells at 10 uM by flow cytometry; assay type: functional, Homo sapiens; summary of the method: as §1
[11] = test system: T-cell; test: Stimulation of INFgamma production in MEL1.38 T cells at 10 uM by flow cytometry; assay type: functional, Homo sapiens

SMILES	Ratio [1]	Activity [3]	Activity [4]	Activity [7]	also measured
CC(C)C[C@H](NC(=O)CCN)C(=O)N[C@@H](C)C(=O)NCCN(CC(=O)NCc1cccc(C(=O)N[C@@H](CC(C)C)C(=O)N[C@H](C(=O)N[C@H](C(=O)O)C(C)C)[C@@H](C)O)c1)Cc1ccc([N+](=O)[O-])cc1 (H-[βAla]LA[X8][3Amb]LTV-OH)	0.86				
CC[C@H](C)[C@H](NC(=O)CNC(=O)CN(CCNC(=O)[C@H](C)NC(=O)[C@H](CC(C)C)NC(=O)[C@@H](N)CCC(=O)O)Cc1ccc([N+](=O)[O-])cc1)C(=O)N[C@@H](CC(C)C)C(=O)N[C@H](C(=O)N[C@H](C(=O)O)C(C)C)[C@@H](C)O	0.85	0%	0%	0%	Activity [2]: 0%; Activity [5]: 0%; Activity [6]: 64%; Activity [8]: 0%
CC[C@H](C)[C@H](NC(=O)CNC(=O)CN(CCNC(=O)[C@H](C)NC(=O)[C@H](CC(C)C)NC(=O)[C@@H](N)CCC(=O)O)Cc1ccnc2ccccc12)C(=O)N[C@@H](CC(C)C)C(=O)N[C@H](C(=O)N[C@H](C(=O)O)C(C)C)[C@@H](C)O	0.79	0%	0%	3%	Activity [2]: 0%; Activity [5]: 0%; Activity [6]: 69%; Activity [8]: 0%
CC[C@H](C)[C@H](NCCNC(=O)[C@H](Cc1ccc(O)cc1)NCCNC(=O)[C@H](C)NC(=O)[C@H](CC(C)C)NC(=O)[C@@H](N)CCC(=O)O)C(=O)N[C@@H](CC(C)C)C(=O)N[C@H](C(=O)N[C@H](C(=O)O)C(C)C)[C@@H](C)O	1.71				
CC[C@H](C)[C@H](NC(=O)CNC(=O)[C@H](Cc1ccccc1)NC(=O)CNC(=O)[C@H](C)NC(=O)[C@H](CC(C)C)NC(=O)[C@@H](N)CCC(=O)O)C(=O)N[C@@H](CC(C)C)C(=O)N[C@H](C(=O)N[C@H](C(=O)O)C(C)C)[C@@H](C)O		32%	7%	71%	Activity [5]: 83%; Activity [6]: 58%; Activity [8]: 48%
CC(C)C[C@H](NC(=O)CCN)C(=O)N[C@@H](C)C(=O)NCCN(CC(=O)NCc1cccc(C(=O)N[C@@H](CC(C)C)C(=O)N[C@H](C(=O)N[C@H](C(=O)O)C(C)C)[C@@H](C)O)c1)C(=O)Cc1c[nH]c2ccccc12 (X1-[N(2-Aminoethyl)Gly]([Ala-Leu-βAla])[3Amb]LTV-OH)	1.02	12%	25%	89%	Activity [2]: 0%; Activity [9]: 31%; Activity [10]: 27%; Activity [11]: 44%
CC[C@H](C)[C@H](NC(=O)CNC(=O)[C@H](Cc1ccc(O)cc1)NC(=O)CNC(=O)[C@H](C)NC(=O)[C@H](CC(C)C)NC(=O)[C@@H](N)CCC(=O)O)C(=O)N[C@@H](CC(C)C)C(=O)N[C@H](C(=O)N[C@H](C(=O)O)C(C)C)[C@@H](C)O		4%	0%	84%	Activity [2]: 0%; Activity [5]: 78%; Activity [6]: 63%; Activity [8]: 32%
CC[C@H](C)[C@H](NC(=O)CNC(=O)CN(CCNC(=O)[C@H](C)NC(=O)[C@H](CC(C)C)NC(=O)[C@@H](N)CCC(=O)O)Cc1ccc(O)cc1)C(=O)N[C@@H](CC(C)C)C(=O)N[C@H](C(=O)N[C@H](C(=O)O)C(C)C)[C@@H](C)O	0.83	0%	0%	0%	Activity [2]: 0%; Activity [5]: 0%; Activity [6]: 46%; Activity [8]: 0%
CC(C)C[C@H](NC(=O)CCN)C(=O)N[C@@H](C)C(=O)NCCN1Cc2[nH]c3ccccc3c2C[C@H]1C(=O)NCc1cccc(C(=O)N[C@@H](CC(C)C)C(=O)N[C@H](C(=O)N[C@H](C(=O)O)C(C)C)[C@@H](C)O)c1 (H-[βAla]LA[X2][3Amb]LTV-OH)	0.81				
CC[C@H](C)[C@H](NC(=O)CNC(=O)[C@H](Cc1c[nH]c2ccccc12)NC(=O)CNC(=O)[C@H](C)NC(=O)[C@H](CC(C)C)NC(=O)[C@@H](N)CCC(=O)O)C(=O)N[C@@H](CC(C)C)C(=O)N[C@H](C(=O)N[C@H](C(=O)O)C(C)C)[C@@H](C)O		90%	15%	81%	Activity [2]: 0%; Activity [5]: 54%; Activity [6]: 47%; Activity [8]: 55%
CC(C)C[C@H](NC(=O)CCN)C(=O)N[C@@H](C)C(=O)NCCN(CC(=O)NCc1cccc(C(=O)N[C@@H](CC(C)C)C(=O)N[C@H](C(=O)N[C@H](C(=O)O)C(C)C)[C@@H](C)O)c1)Cc1ccnc2ccccc12 (H-[βAla]LA[X9][3Amb]LTV-OH)	1.31				
CC(C)C[C@H](NC(=O)CCN)C(=O)N[C@@H](C)C(=O)NCCN(CC(=O)NCc1cccc(C(=O)N[C@@H](CC(C)C)C(=O)N[C@H](C(=O)N[C@H](C(=O)O)C(C)C)[C@@H](C)O)c1)Cc1ccccc1 (H-[βAla]LA[X3][3Amb]LTV-OH)	0.95				
CC(C)C[C@H](NC(=O)CCN)C(=O)N[C@@H](C)C(=O)NCCN1Cc2ccccc2C[C@H]1C(=O)NCc1cccc(C(=O)N[C@@H](CC(C)C)C(=O)N[C@H](C(=O)N[C@H](C(=O)O)C(C)C)[C@@H](C)O)c1 (H-[βAla]LA[X4][3Amb]LTV-OH)	0.64				
CC(C)C[C@H](NC(=O)CCN)C(=O)N[C@@H](C)C(=O)NCCN(CCc1ccccc1)CC(=O)NCc1cccc(C(=O)N[C@@H](CC(C)C)C(=O)N[C@H](C(=O)N[C@H](C(=O)O)C(C)C)[C@@H](C)O)c1 (H-[βAla]LA[X6][3Amb]LTV-OH)	0.25				

The next lines start with results.

Ratio [1]	SMILES	Activity [3]	Activity [4]	Activity [7]	also measured
0.96	CC[C@H](C)[C@H](NC(=O)CNC(=O)CN(CCNC(=O)[C@H](C)NC(=O)[C@H](CC(C)C)NC(=O)CCN)Cc1ccccc1)C(=O)N[C@@H](CC(C)C)C(=O)N[C@H](C(=O)N[C@H](C(=O)O)C(C)C)[C@@H](C)O				
1.61	CC[C@H](C)[C@H](NCCNC(=O)[C@H](Cc1c[nH]c2ccccc12)NCCNC(=O)[C@H](C)NC(=O)[C@H](CC(C)C)NC(=O)[C@@H](N)CCC(=O)O)C(=O)N[C@@H](CC(C)C)C(=O)N[C@H](C(=O)N[C@H](C(=O)O)C(C)C)[C@@H](C)O				
0.86	CC[C@H](C)[C@H](NC(=O)CNC(=O)CN(CCNC(=O)[C@H](C)NC(=O)[C@H](CC(C)C)NC(=O)[C@@H](N)CCC(=O)O)CC1CCCCC1)C(=O)N[C@@H](CC(C)C)C(=O)N[C@H](C(=O)N[C@H](C(=O)O)C(C)C)[C@@H](C)O				
0.86	CC(C)C[C@H](NC(=O)CCN)C(=O)N[C@@H](C)C(=O)NCCN(CCc1c[nH]c2ccccc12)CC(=O)NCc1cccc(C(=O)N[C@@H](CC(C)C)C(=O)N[C@H](C(=O)N[C@H](C(=O)O)C(C)C)[C@@H](C)O)c1 (H-[βAla]LA[X7][3Amb]LTV-OH)				
0.54	CC(C)C[C@H](NC(=O)CCN)C(=O)N[C@@H](C)C(=O)NCCN(CC(=O)NCc1cccc(C(=O)N[C@@H](CC(C)C)C(=O)N[C@H](C(=O)N[C@H](C(=O)O)C(C)C)[C@@H](C)O)c1)C(=O)Cc1ccccc1 (PhAc-[N(2-Aminoethyl)Gly]([Ala-Leu-βAla])[3Amb]LTV-OH)				
0.9	CC[C@H](C)[C@H](NC(=O)CNC(=O)CN(CCNC(=O)[C@H](C)NC(=O)[C@H](CC(C)C)NC(=O)[C@@H](N)CCC(=O)O)Cc1ccccc1)C(=O)N[C@@H](CC(C)C)C(=O)N[C@H](C(=O)N[C@H](C(=O)O)C(C)C)[C@@H](C)O				
0.7	CC[C@H](C)[C@H](NC(=O)CNC(=O)CN(CCNC(=O)[C@H](C)NC(=O)[C@H](CC(C)C)NC(=O)[C@@H](N)CCC(=O)O)Cc1cccc2ccccc12)C(=O)N[C@@H](CC(C)C)C(=O)N[C@H](C(=O)N[C@H](C(=O)O)C(C)C)[C@@H](C)O				
